Results published in ChEMBL document CHEMBL4340521, “Subtle modifications to a thieno[2,3-d]pyrimidine scaffold yield negative allosteric modulators and agonists of the dopamine D2 receptor” (Eur J Med Chem, 2019).
The source made the active and inactive calls. The calls are words filed in the database; no cut-off is given here.

Columns and labels:
D(2) dopamine receptor [1] = target: T1, D(2) dopamine receptor (Homo sapiens, UniProt P14416); experiment: (§1) Negative allosteric modulation of recombinant human D2L receptor expressed in Flp-In CHO cells assessed as inhibition of dopamine-induced reduction in forskolin stimulated cAMP accumulation by measuring equilibrium dissociation constant preincubated for 30 mins followed by forskolin stimulation and measured after 30 mins by BRET assay; assay type: functional, cell-based
D(2) dopamine receptor [2] = target: T1, D(2) dopamine receptor; experiment: as §1, with “intrinsic efficacy of the modulator” for “equilibrium dissociation constant”; assay type: functional, cell-based
D(2) dopamine receptor [3] = target: T1, D(2) dopamine receptor; experiment: as §1, with “modulation of dopamine efficacy” for “equilibrium dissociation constant”; assay type: functional, cell-based
D(2) dopamine receptor [4] = target: T1, D(2) dopamine receptor; experiment: as §1, with “net cooperativity factor” for “equilibrium dissociation constant”; assay type: functional, cell-based
D(2) dopamine receptor [5] = target: T1, D(2) dopamine receptor; experiment: as §1, with “constant up to 100 uM” for “constant”; assay type: functional, cell-based
D(2) dopamine receptor [6] = target: T1, D(2) dopamine receptor; experiment: Competitive antagonist activity at recombinant human D2L receptor expressed in Flp-In CHO cells assessed as inhibition of dopamine-induced reduction in forskolin stimulated cAMP accumulation preincubated for 30 mins followed by forskolin stimulation and measured after 30 mins by BRET assay; assay type: functional, cell-based; conditions: read-out: pA2 (converted)
CHO [7] = experiment: Modulation of dopamine-induced forskolin stimulated cAMP accumilation in hamster FlpIn CHO cells assessed as BRET signal at 100 uM preincubated for 30 mins followed by forskolin stimulation and measured after 30 mins by BRET assay relative to control; assay type: cell-based, Cricetinae; conditions: Cricetulus griseus, 0.5 h, read-out: Activity
Summary of the method: (§2)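 Wild-type FlpIn CHO cells lacking D2R, transfected with CAMYEL cAMP BRET biosensor. Compounds at 1-100 μM plus dopamine 10 μM added 30 min before stimulation, with or without 10 μM forskolin (final). Coelenterazine-h 5 μM final. BRET ratio 535/475 nm read 30 min after stimulation.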

CHO [8] = experiment: Modulation of dopamine-induced forskolin stimulated cAMP accumilation in hamster FlpIn CHO cells assessed as BRET signal preincubated for 30 mins followed by forskolin stimulation and measured after 30 mins by BRET assay relative to control; assay type: cell-based; conditions: cricetinae, 0.5 h; summary of the method: as §2

T1 sequence (P14416 whole entry): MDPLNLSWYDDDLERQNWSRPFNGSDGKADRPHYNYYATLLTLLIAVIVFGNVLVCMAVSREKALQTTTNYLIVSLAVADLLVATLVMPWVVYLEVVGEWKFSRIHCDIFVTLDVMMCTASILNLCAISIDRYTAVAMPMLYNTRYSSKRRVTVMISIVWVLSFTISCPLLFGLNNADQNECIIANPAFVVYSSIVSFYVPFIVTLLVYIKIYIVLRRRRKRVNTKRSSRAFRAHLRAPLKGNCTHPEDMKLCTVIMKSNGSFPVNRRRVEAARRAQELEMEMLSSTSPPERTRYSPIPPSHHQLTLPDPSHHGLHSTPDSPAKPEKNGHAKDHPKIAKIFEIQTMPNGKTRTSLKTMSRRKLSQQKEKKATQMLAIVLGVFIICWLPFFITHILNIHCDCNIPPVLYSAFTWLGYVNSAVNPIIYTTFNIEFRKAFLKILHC

| Compound | Kb (D(2) dopamine receptor [1]) [µM] | pKb (D(2) dopamine receptor [1]) | Intrinsic activity (D(2) dopamine receptor [2]) | log(activity) (D(2) dopamine receptor [2]) | Efficacy (D(2) dopamine receptor [3]) | log(activity) (D(2) dopamine receptor [3]) | Activity index (D(2) dopamine receptor [4]) | log(activity) (D(2) dopamine receptor [4]) | Activity (D(2) dopamine receptor [5]) | Kb (D(2) dopamine receptor [6]) [µM] | activity at 100 µM (CHO [7]) [%] | Activity (CHO [8]) |
| --- | --- | --- | --- | --- | --- | --- | --- | --- | --- | --- | --- | --- |
| c1nc(NCC2CC2)c2c3c(sc2n1)CCCC3 | 1.19 | 5.92 | 0.86 | -0.06 | 0.29 | -0.54 |  |  |  |  |  |  |
| CCN(CC)c1ncnc2scc(-c3ccccc3)c12 | 60 | 4.22 |  | -3 |  | 0 | 0.27 | -0.57 |  |  |  |  |
| c1nc(NC2CC2)c2c3c(sc2n1)CCC3 | 6.01 | 5.22 | 0.75 | -0.13 | 0.28 | -0.55 |  |  |  |  |  |  |
| Cc1sc2ncnc(NC3CC3)c2c1C |  |  |  |  |  |  |  |  | inactive |  |  |  |
| CC(C)(C)Nc1ncnc2sc3c(c12)CCCC3 | 92.5 | 4.03 |  | 0 |  | 0 | 0.91 | -0.04 |  |  |  |  |
| c1nc(N2CCCC2)c2c3c(sc2n1)CCCC3 | 4.23 | 5.37 |  | 0 | 0.17 | -0.76 |  |  |  |  |  |  |
| CCN(CC)c1ncnc2sc(C)c(C)c12 | 19.5 | 4.71 |  | 0 |  | 0 | 0.24 | -0.61 |  |  |  |  |
| c1nc(NC2CCC2)c2c3c(sc2n1)CCC3 |  | 3.99 |  | 0 |  | 0 | 0.57 | -0.25 |  |  |  |  |
| CCN(CC)c1ncnc2sc3c(c12)CCC3 | 0.74 | 6.13 |  | 0 | 0.14 | -0.85 |  |  |  |  |  |  |
| c1ccc(-c2csc3ncnc(NC4CC4)c23)cc1 | 1.93 | 5.72 |  | -3 |  | 0 | 0.32 | -0.47 |  |  |  |  |
| c1nc(NC2CC2)c2c3c(sc2n1)CCCC3 | 0.88 | 6.05 |  | 0 | 0.03 | -1.48 |  |  |  |  |  |  |
| CCN(CC)c1ncnc2sc(C3CCCCC3)cc12 |  |  |  |  |  |  |  |  | inactive |  |  |  |
| c1nc(NC2CC2)c2ccsc2n1 | 21.4 | 4.67 |  | -3 |  | 0 | 0.22 | -0.65 |  |  |  |  |
| c1nc(NC2CCC2)c2cc(C3CCCCC3)sc2n1 |  |  |  |  |  |  |  |  | inactive |  |  |  |
| c1nc(N2CCNCC2)c2c3c(sc2n1)CCCC3 | 20 | 4.7 |  | -3 |  | 0 |  |  |  | 21.4 |  |  |
| CCN(CC)c1ncnc2sc3c(c12)CCCCC3 |  |  |  |  |  |  |  |  | inactive |  |  |  |
| CCN(CC)c1ncnc2sc3c(c12)CCCC3 |  | 5.72 |  | 0 |  | -3 |  | -3 |  |  |  |  |
| c1nc(NC2CCC2)c2ccsc2n1 | 7.38 | 5.13 |  | 0 |  | 0 | 0.48 | -0.32 |  |  |  |  |
| CCN(CC)c1ncnc2scc(C3CCCCC3)c12 |  |  |  |  |  |  |  |  | inactive |  |  |  |

| Compound | Kb (D(2) dopamine receptor [1]) [µM] | pKb (D(2) dopamine receptor [1]) | Intrinsic activity (D(2) dopamine receptor [2]) | log(activity) (D(2) dopamine receptor [2]) | Efficacy (D(2) dopamine receptor [3]) | log(activity) (D(2) dopamine receptor [3]) | Activity index (D(2) dopamine receptor [4]) | log(activity) (D(2) dopamine receptor [4]) | Activity (D(2) dopamine receptor [5]) | Kb (D(2) dopamine receptor [6]) [µM] | activity at 100 µM (CHO [7]) [%] | Activity (CHO [8]) |
| --- | --- | --- | --- | --- | --- | --- | --- | --- | --- | --- | --- | --- |
| c1nc(NC2CC2)c2c(C3CCCCC3)csc2n1 | 11.6 | 4.93 |  | 0 | 0.09 | -1.04 |  |  |  |  |  |  |
| Cc1sc2ncnc(NC3CCC3)c2c1C | 2.88 | 5.54 |  |  | 0.13 | -0.9 |  |  |  |  |  |  |
| CCN(CC)c1ncnc2sccc12 |  | 5.31 |  | 0 | 0.13 | -0.89 |  |  |  |  |  |  |
| c1ccc(-c2cc3c(NC4CCC4)ncnc3s2)cc1 | 4.5 | 5.35 |  | 0 |  | 0 | 0.28 | -0.55 |  |  |  |  |
| c1ccc(-c2csc3ncnc(NC4CCC4)c23)cc1 |  | 3.89 |  | -3 |  | 0 | 0.39 | -0.41 |  |  |  |  |
| CCN(CC)c1ncnc2sc(-c3ccccc3)cc12 | 0.9 | 6.04 |  | 0 |  | -3 |  |  |  |  |  |  |
| c1nc(NC2CCC2)c2c3c(sc2n1)CCCCCC3 | 3.98 | 5.4 |  | 0 | 0.26 | -0.58 |  |  |  |  |  |  |
| c1nc(NC2CC2)c2c3c(sc2n1)CCCCC3 | 2.96 | 5.53 |  | 0 | 0.05 | -1.3 |  |  |  |  |  |  |
| c1nc(NC2CC2)c2c3c(sc2n1)CCCCCC3 | 0.53 | 6.27 |  | 0 | 0.1 | -1 |  |  |  |  |  |  |
| c1ccc(-c2cc3c(NC4CC4)ncnc3s2)cc1 | 6.35 | 5.92 | 0.6 | -0.22 | 0.43 | -0.37 |  |  |  |  |  |  |
| c1nc(N2CCOCC2)c2c3c(sc2n1)CCCC3 |  | 3.9 |  | 0 |  | 0 | 1.66 | -0.22 |  |  |  |  |
| c1nc(NC2CCC2)c2c3c(sc2n1)CCCC3 | 0.57 | 6.25 | 0.19 | -0.72 | 0.22 | -0.65 |  |  |  |  |  |  |
| c1nc(NC2CCC2)c2c3c(sc2n1)CCCCC3 | 0.91 | 6.04 |  | 0 | 0.06 | -1.22 |  |  |  |  |  |  |
| c1nc(NC2CCCCC2)c2c3c(sc2n1)CCCC3 |  |  |  |  |  |  |  |  | inactive |  |  |  |
| c1ccc(Nc2ncnc3sc4c(c23)CCCC4)cc1 |  |  |  |  |  |  |  |  | inactive |  |  |  |
| CCN(CC)c1ncnc2sc3c(c12)CCCCCC3 | 14.5 | 4.84 |  | 0 |  | -3 |  |  |  |  | 28 |  |
| c1nc(NC2CC2)c2cc(C3CCCCC3)sc2n1 |  |  |  |  |  |  |  |  | inactive |  |  |  |
| c1nc(NC2CCC2)c2c(C3CCCCC3)csc2n1 | 2.92 | 5.53 |  | 0 | 0.03 | -1.55 |  |  |  |  |  |  |
| c1nc(N2CCCCC2)c2c3c(sc2n1)CCCC3 | 59.3 | 4.23 |  | 0 |  | 0 |  |  |  |  | 26 | Dose-dependent effect |
